From ChEMBL document CHEMBL5705892, “MK-2206, an allosteric Akt inhibitor, enhances antitumor efficacy by standard chemotherapeutic agents or molecular targeted drugs in vitro and in vivo” (Mol Cancer Ther, 2010)
The source made the active and inactive calls. The rule behind the calls is not given here.

Tests used:
HCC70 [1] = assay: Induction of apoptosis in human HCC70 cells assessed as increase in caspase-3/7 activity at 3 umol/L measured after 48 hrs in presence of lapatinib by caspase-glo 3/7 assay relative to control; format: functional; conditions: dose 3 µmol/L
Method in brief: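 HCC70 cells were grown in RPMI 1640 with 10% heat-inactivated FBS at 37°C in 5% CO₂. They were exposed for 48 h to MK-2206 (0, 0.03, 0.3, 3 µmol/L), with or without lapatinib (0, 1, 3, 5, 10 µmol/L). Caspase-3/7 activity was read by Caspase-Glo 3/7 luminescence and expressed as fold induction over the DMSO vehicle control. The experiment was run twice, and representative data were reported.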

A2780 [2] = assay: Cell cycle arrest in human A2780 cells assessed as increase in accumulation of cells at sub-G1 phase measured after 72 hrs in presence of camptothecin by propidium iodide staining based flow cytometry; format: functional
[3] = biological target: RAC-alpha serine/threonine-protein kinase (Homo sapiens) (UniProt P31749); assay: Inhibition of AKT phosphorylation at S473 residue in human HCC70 cells at 1 umol/L measured after 3 to 24 hrs by Western blot analysis; format: cell-based; conditions: dose 1.0 µmol/L, time 3-24 hrs
RAC-alpha serine/threonine-protein kinase (Homo sapiens), sequence (P31749 whole entry): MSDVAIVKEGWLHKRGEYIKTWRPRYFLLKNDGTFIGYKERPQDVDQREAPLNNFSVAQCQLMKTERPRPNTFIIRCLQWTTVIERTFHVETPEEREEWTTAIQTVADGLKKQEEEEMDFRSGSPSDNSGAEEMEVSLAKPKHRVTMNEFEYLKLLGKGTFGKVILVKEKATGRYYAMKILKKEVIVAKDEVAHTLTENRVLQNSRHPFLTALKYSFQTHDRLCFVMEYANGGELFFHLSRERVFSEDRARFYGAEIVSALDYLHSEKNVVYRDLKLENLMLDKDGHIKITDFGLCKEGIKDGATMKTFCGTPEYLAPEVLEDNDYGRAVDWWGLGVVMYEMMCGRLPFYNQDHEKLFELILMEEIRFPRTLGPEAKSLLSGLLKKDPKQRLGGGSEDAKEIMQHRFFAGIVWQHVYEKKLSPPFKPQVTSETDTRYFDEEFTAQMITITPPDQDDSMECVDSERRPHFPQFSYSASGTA
Method in brief: (§1)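 HCC70 cells at ~70% confluence were exposed to 10 µmol/L lapatinib, 1 µmol/L MK-2206, or both, for 0, 3, 6, 12 or 24 h. Lysates were prepared in Triton X-100/Tris buffer (pH 7.5) with protease and phosphatase inhibitors. Immunoblots after SDS-PAGE and nitrocellulose transfer were probed for pAkt and pS6.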

HCC70 [4] = assay: Antiproliferative activity against human HCC70 cells assessed as reduction in cell proliferation measured after 72 hrs by celltiter-glo assay; format: functional, cell-based; conditions: HCC70, 72 h
Method in brief: (§2)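 Cells in RPMI 1640 with 10% heat-inactivated FBS at 37°C and 5% CO₂ were seeded at 2 to 3 × 10³ per well. […] Growth was read as cellular ATP by CellTiter-Glo.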

NCI-H292 [5] = assay: Induction of apoptosis in human NCI-H292 cells assessed as increase in caspase-3/7 activity up to 3 umol/L measured after 48 hrs by caspase-glo 3/7 assay; format: functional, cell-based; conditions: dose <= 3.0 µmol/L
Method in brief: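 Caspase-3/7 activity was measured by Caspase-Glo 3/7 and expressed as fold over DMSO vehicle control. The experiment was done twice.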

SK-BR-3 [6] = assay: Antiproliferative activity against human SK-BR-3 cells assessed as reduction in cell proliferation measured after 72 hrs by celltiter-glo assay; format: functional, cell-based; conditions: SK-BR-3, 72 h; method in brief: as §2
SK-OV-3 = assay: Antiproliferative activity against human SK-OV-3 cells assessed as reduction in cell proliferation measured after 72 hrs by celltiter-glo assay; format: functional, cell-based; conditions: SK-OV-3, 72 h; method in brief: as §2
A2780 [7] = assay: Synergistic antiproliferative activity against human A2780 cells assessed as combination index at ED50 measured after 72 hrs in presence of doxorubicin by celltiter-glo assay; format: functional
Method in brief: (§3)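 Cells were seeded at 2–3 × 10³ per well in RPMI 1640 with 10% FBS. At 24 h, MK-2206 and the partner drug were added simultaneously at constant concentration ratios spanning each agent's IC₅₀, for 72 h. Growth was read as cellular ATP by CellTiter-Glo. CI was taken from median-effect plots of each agent alone and in combination (Chou–Talalay), at ED₅₀, ED₇₅ and ED₉₀.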

A-431 = assay: Synergistic antiproliferative activity against human A-431 cells assessed as combination index at ED75 measured after 72 hrs in presence of erlotinib by celltiter-glo assay; format: functional; method in brief: as §3
Mus musculus = assay: In vivo inhibition of AKT in human NCI-H292 cells xenografted mouse at 120 mg/kg, po administered as single dose measured after 12 hrs by immunoprecipitation assay; format: functional, organism-based
NCI-H460 = assay: Induction of apoptosis in human NCI-H460 cells assessed as fold induction of capsase-3/7 activity measured after 24 to 48 hrs in presence of carboplatin by caspase-glo 3/7 assay; format: functional; conditions: time 24-48 hrs
[8] = biological target: RAC-alpha serine/threonine-protein kinase (Homo sapiens) (UniProt P31749); assay: Inhibition of AKT phosphorylation at S473 residue in human HCC70 cells at 1 umol/L measured after 3 to 24 hrs in presence of lapatinib by Western blot analysis; format: cell-based; conditions: dose 1.0 µmol/L, time 3-24 hrs; method in brief: as §1
Calu-6 = assay: Antiproliferative activity against human Calu-6 cells assessed as reduction in cell proliferation measured after 72 hrs by celltiter-glo assay; format: functional, cell-based; conditions: Calu-6, 72 h; method in brief: as §2
A2780 [9] = assay: Synergistic antiproliferative activity against human A2780 cells assessed as combination index at ED50 measured after 72 hrs in presence of camptothecin by celltiter-glo assay; format: functional; method in brief: as §3
[10] = Toxicity in human NCI-H292 cells xenografted CD-1 mouse assessed as death at 360 mg/kg, po administered once a week for 2 weeks and measured during compound dosing; format: organism-based; conditions: in vivo, 336 h
Method in brief: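 NCI-H292 cells in 50% Matrigel/PBS injected s.c. into flank of female CD1-nude mice; dosing began after 2 wk at mean tumour 0.2 cm³, n = 5/group. […] Body weight and signs monitored; treatment ended day 16.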

SK-BR-3 [11] = assay: Synergistic antiproliferative activity against human SK-BR-3 cells assessed as combination index at ED90 measured after 72 hrs in presence of lapatinib by celltiter-glo assay; format: functional
HCC1954 [12] = assay: Synergistic antiproliferative activity against lapatinib pretreated human HCC1954 cells assessed as combination index at ED50 measured after 72 hrs by celltiter-glo assay; format: functional
[13] = biological target: RAC-alpha serine/threonine-protein kinase (Homo sapiens) (UniProt P31749); assay: Inhibition of AKT phosphorylation at S473 residue in human NCI-H1993 cells at 3 umol/L measured after 4 to 24 hrs in presence of gemcitabine by MSD assay; conditions: time 4-24 hrs
HCC70 [14] = assay: Synergistic antiproliferative activity against human HCC70 cells assessed as combination index at ED90 treated 24 hrs prior to lapatinib and measured after 72 hrs by celltiter-glo assay; format: functional; conditions: time 96 hrs
SK-BR-3 [15] = assay: Synergistic antiproliferative activity against lapatinib pretreated human SK-BR-3 cells assessed as combination index at ED90 measured after 72 hrs by celltiter-glo assay; format: functional
[16] = Toxicity in human SK-OV-3 cells xenografted CB17/icr SCID mouse assessed as body weight loss at 60 to 120 mg/kg, po administered 3 times per week for 2 weeks starting 2 hrs post lapatinib treatment and measured during compound dosing; format: organism-based; conditions: in vivo, 336 h, dose 60-120 mg/kg
Method in brief: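 SK-OV-3 cells in 50% Matrigel/PBS injected s.c. into flank of female C.B-17/ICR-scid mice; dosing began after 3 wk, randomized at mean tumour 0.13 cm³ (n = 5). Lapatinib 100 mg/kg p.o. in distilled water 5 d/wk for 2 wk; MK-2206 in 30% Captisol p.o. days 0, 2, 4, 7, 9, 11. Body weight and physical signs monitored.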

HCC1954 [17] = assay: Synergistic antiproliferative activity against human HCC1954 cells assessed as combination index at ED75 measured after 96 hrs in presence of lapatinib by celltiter-glo assay; format: functional
MDA-MB-468 = assay: Synergistic antiproliferative activity against human MDA-MB-468 cells assessed as combination index at ED75 measured after 72 hrs in presence of lapatinib by celltiter-glo assay; format: functional
NCI-H292 [18] = assay: Antiproliferative activity against human NCI-H292 cells assessed as reduction in cell proliferation measured after 72 hrs by celltiter-glo assay; format: functional, cell-based; conditions: NCI-H292, 72 h; method in brief: as §2

Cl.NC1(c2ccc(-c3nc4ccn5c(=O)[nH]nc5c4cc3-c3ccccc3)cc2)CCC1
fold change (FC) (HCC70 [1]): 7
Activity (A2780 [2]): Dose-Dependent Effect
inhibition [3]: Active
IC50 (HCC70 [4]): 0.3 µM
Activity (NCI-H292 [5]): inactive
IC50 (SK-BR-3 [6]): 0.1 µM
IC50 (SK-OV-3): 5.1 µM
CI50 (A2780 [7]): 0.7
CI75 (A-431): 0.21
inhibition (Mus musculus): Active
fold change (FC) (NCI-H460): 1.4
inhibition [8]: Active
IC50 (Calu-6): 28.6 µM
CI50 (A2780 [9]): 0.56
Activity [10]: Non-Toxic
CI90 (SK-BR-3 [11]): 0.09
CI50 (HCC1954 [12]): 0.18
inhibition [13]: Active
CI90 (HCC70 [14]): 0.18
CI90 (SK-BR-3 [15]): 0.18
Activity [16]: Non-Toxic
CI75 (HCC1954 [17]): 0.18
CI75 (MDA-MB-468): 0.25
IC50 (NCI-H292 [18]): 5.2 µM
